One series relates to isolated rat heart. The settings on record: uptake-2 blocked pharmacologically; cited from earlier work.
The conditions of series [1]: rats, t = 30 min, n = 5, mean ± SD; cited from earlier work.
Series [2] is described as follows: Biodistribution studies in rats. It counts as in vivo, rat. Conditions: t = 30 min after intravenous injection, n = 5, mean ± SD. Put shortly: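 Rats received the fluorine-18 labelled test compound by intravenous injection. Tissue radioactivity was determined 30 min later and expressed as % injected dose/g, with n = 5 each.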
The nature of series [3]: MicroPET imaging study in rhesus macaque. It counts as in vivo, rhesus macaque monkey. Conditions: PET.

Where two headings read alike, the source gives them in different places.

For `N=C(N)NCc1cccc([123I])c1` [[^123I]MIBG, [^123I]-m-iodobenzylguanidine], in the series with isolated rat heart, the “Major Clearance T1/2” value is reported as 3.5 ± 1.8 h.
Turning to `N=C(N)NCc1ccc([18F])cc1` [[^18F]PFBG, p-[^18F]fluorobenzylguanidine], the “Major Clearance T1/2” value in the series on isolated rat heart was 0.53 ± 0.06 h.
As to `N=[11C](N)NCCc1ccc(F)c(O)c1` [[^11C]4F-MHPG, [^11C]4-fluoro-m-hydroxyphenethylguanidine], in the series on isolated rat heart, the “Major Clearance T1/2” value is on record as over 73 h and the “Neuronal uptake rate Kup” value is 0.72 ml/min/g wet. In addition, in series [1], the “Tissue concentration, adrenal medulla” value is given as 0.56 ± 0.21 % injected dose/g; the “Tissue concentration, blood” value was 0.08 ± 0.01 % injected dose/g; the “Tissue concentration, left ventricle” value is 1.77 ± 0.27 % injected dose/g; the “Tissue concentration, liver” value is on record as 1.22 ± 0.18 % injected dose/g. In series [1], the “Tissue concentration, lung” value is 0.56 ± 0.15 % injected dose/g and the “Tissue concentration, spleen” value is given as 0.52 ± 0.10 % injected dose/g.
`NC(N)=NCc1cccc([125I])c1` [[^125I]MIBG]: in series [1], the “Tissue concentration, adrenal medulla” value is 1.53 ± 0.08 % injected dose/g; the “Tissue concentration, blood” value is on record as 0.10 ± 0.01 % injected dose/g; the “Tissue concentration, liver” value is given as 1.19 ± 0.06 % injected dose/g; the “Tissue concentration, lung” value is reported as 2.31 ± 0.19 % injected dose/g. Further, in series [1], the “Tissue concentration, spleen” value was 0.85 ± 0.06 % injected dose/g.
As for `N=C(N)NCCc1ccc([18F])c(O)c1` [[^18F]4F-MHPG, [^18F]4-fluoro-m-hydroxyphenethylguanidine], in series [2], the “Tissue concentration, adrenal medulla” value amounted to 0.54 ± 0.08 % injected dose/g; the “Tissue concentration, blood” value is on record as 0.07 ± 0.01 % injected dose/g; the “Tissue concentration, left ventricle” value is 1.45 ± 0.13 % injected dose/g; the “Tissue concentration, liver” value was determined as 1.14 ± 0.16 % injected dose/g. Further, in series [2], the “Tissue concentration, lung” value is reported as 0.43 ± 0.08 % injected dose/g and the “Tissue concentration, spleen” value is reported as 0.56 ± 0.10 % injected dose/g. Further, in series [3], the “Retention of the tracer in the lungs” value was “essentially no retention” and the “Uptake in the liver relative to cardiac uptake” value is on record as “a little lower than the cardiac uptake”. For the same molecule, the “Activity in the vertebrae of the spine (in vivo defluorination)” value in series [3] (sagittal images) was “little or no activity”.
On to “[^11C]-(−)-m-hydroxyephedrine [[^11C]HED]”, for which, in the series on isolated rat heart, the “Neuronal uptake rate Kup” value was 2.7 ± 0.4 ml/min/g wet.
